Source: ChEMBL document CHEMBL3576859, “Novel benzamide-based histamine h3 receptor antagonists: the identification of two candidates for clinical development” (ACS Med Chem Lett, 2015)
Activity calls are given as the source filed them. No cut-off for these calls is given here.

Legend:
[1] = biological target: Voltage-gated inwardly rectifying potassium channel KCNH2 (Homo sapiens, UniProt Q12809); experiment: Displacement of [3H]-astemizole from human ERG expressed in HEK293 cells after 60 mins by scintillation counting analysis; format: cell-based
Chain of Voltage-gated inwardly rectifying potassium channel KCNH2 (Q12809 whole entry): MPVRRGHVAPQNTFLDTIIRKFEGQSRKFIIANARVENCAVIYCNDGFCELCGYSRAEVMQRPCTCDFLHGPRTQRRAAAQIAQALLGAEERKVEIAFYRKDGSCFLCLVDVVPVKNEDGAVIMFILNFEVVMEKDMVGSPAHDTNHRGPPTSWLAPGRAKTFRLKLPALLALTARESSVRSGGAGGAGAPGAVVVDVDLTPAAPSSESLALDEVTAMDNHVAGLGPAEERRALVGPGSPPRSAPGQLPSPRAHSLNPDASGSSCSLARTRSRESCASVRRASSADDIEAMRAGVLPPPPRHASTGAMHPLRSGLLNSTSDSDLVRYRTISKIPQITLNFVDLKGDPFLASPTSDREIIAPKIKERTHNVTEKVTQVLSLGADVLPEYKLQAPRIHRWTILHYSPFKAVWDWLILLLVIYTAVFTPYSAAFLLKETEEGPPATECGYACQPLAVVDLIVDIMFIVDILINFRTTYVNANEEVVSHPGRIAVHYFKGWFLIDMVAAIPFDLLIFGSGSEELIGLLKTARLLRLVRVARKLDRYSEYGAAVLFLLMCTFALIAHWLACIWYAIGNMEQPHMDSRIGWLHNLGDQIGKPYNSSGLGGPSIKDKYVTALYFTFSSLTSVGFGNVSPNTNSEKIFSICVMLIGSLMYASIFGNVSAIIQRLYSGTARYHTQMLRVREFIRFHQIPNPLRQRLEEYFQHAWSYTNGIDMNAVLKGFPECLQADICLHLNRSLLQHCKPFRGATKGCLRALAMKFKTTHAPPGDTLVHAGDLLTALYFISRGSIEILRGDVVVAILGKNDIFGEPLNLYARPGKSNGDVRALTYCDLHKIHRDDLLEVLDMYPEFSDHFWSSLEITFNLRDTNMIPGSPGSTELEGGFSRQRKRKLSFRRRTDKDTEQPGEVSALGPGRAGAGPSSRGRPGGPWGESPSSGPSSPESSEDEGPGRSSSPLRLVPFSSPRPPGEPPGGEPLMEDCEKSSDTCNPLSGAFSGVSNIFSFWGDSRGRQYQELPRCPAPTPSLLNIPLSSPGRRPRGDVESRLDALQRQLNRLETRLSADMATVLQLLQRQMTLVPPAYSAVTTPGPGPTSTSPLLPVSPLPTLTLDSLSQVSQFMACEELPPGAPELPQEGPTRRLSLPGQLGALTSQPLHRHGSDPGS

[2] = Oral bioavailability in Sprague-Dawley rat at 10 mg/kg; format: ADME, organism-based; settings: in vivo
[3] = biological target: Voltage-gated L-type calcium channel (Rattus norvegicus, UniProt P22002+Q02485+P27732); experiment: Binding affinity to rat L-type calcium channel at 1 uM
[4] = Apparent permeability across basolateral to apical side in human Caco2 cells at 10 uM […] by LC/MS/MS analysis; format: ADME, cell-based; settings: Caco-2
Summary of the method: (§1)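 Caco-2 monolayer permeability measured in both directions, apical-to-basolateral and basolateral-to-apical. Reported as P_app (×10−⁶ cm/s), given as A−B/B−A pairs.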

[5] = Drug uptake in Sprague-Dawley rat brain at 3 mg/kg, po measured at 1 hr; format: ADME, organism-based; settings: read-out: Drug uptake
Summary of the method: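 Rats dosed orally at 3 mg/kg. Brain drug concentration (μM) measured at 1 h post-dose.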

[6] = Metabolic stability in Sprague-Dawley rat liver microsomes assessed as compound remaining at 1 uM after 15 mins; format: ADME; settings: read-out: Stability
Summary of the method: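 Rat liver microsomes incubated with compound for 15 min. Stability expressed as percent of parent remaining.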

[7] = Volume of distribution at steady state in Sprague-Dawley rat; format: ADME, organism-based; settings: in vivo, read-out: Vdss
[8] = Half life in Sprague-Dawley rat at 1 mg/kg, iv; format: ADME, organism-based; settings: in vivo
Histamine H3 receptor = Histamine H3 receptor (Homo sapiens, UniProt Q9Y5N1); experiment: Displacement of N-[3H]methylhistamine from human histamine H3 receptor expressed in human SK-N-MC cells after 45 mins; format: cell-based
Chain of Histamine H3 receptor (Q9Y5N1 whole entry): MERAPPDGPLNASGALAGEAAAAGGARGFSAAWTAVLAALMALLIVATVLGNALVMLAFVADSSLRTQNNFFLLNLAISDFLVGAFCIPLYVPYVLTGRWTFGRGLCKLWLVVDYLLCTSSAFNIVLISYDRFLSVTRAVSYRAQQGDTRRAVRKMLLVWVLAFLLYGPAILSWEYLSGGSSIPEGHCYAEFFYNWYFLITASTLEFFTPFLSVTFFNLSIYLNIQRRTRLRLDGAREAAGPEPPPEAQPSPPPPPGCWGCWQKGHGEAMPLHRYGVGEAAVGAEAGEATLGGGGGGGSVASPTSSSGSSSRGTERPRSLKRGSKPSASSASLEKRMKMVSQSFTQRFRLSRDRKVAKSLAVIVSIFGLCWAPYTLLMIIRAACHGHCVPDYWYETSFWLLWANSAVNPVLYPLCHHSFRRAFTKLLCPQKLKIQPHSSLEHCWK

Rattus norvegicus [9] = experiment: Ex vivo histamine H3 receptor occupancy in Sprague-Dawley rat striatum at 3 mg/kg, po measured at 1 hr by autoradiographic analysis; format: functional
Summary of the method: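 After a 3 mg/kg oral dose in rats, ex vivo H3 receptor occupancy was determined by autoradiography at 1 h. Values are mean ± SD.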

[10] = Clearance in Sprague-Dawley rat; format: ADME, organism-based; settings: in vivo
[11] = Apparent permeability across apical to basolateral side in human Caco2 cells at 10 uM after 60 mins by LC/MS/MS analysis; format: ADME, cell-based; settings: Caco-2; summary of the method: as §1
[12] = Metabolic stability in human liver microsomes assessed as compound remaining at 1 uM after 15 mins; format: ADME; settings: read-out: Stability
Summary of the method: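 Compound incubated with human liver microsomes for 15 min. Read-out is percent parent remaining.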

Mus musculus = species on record: Mus musculus; experiment: Toxicity in mouse; format: organism-based; settings: in vivo
[13] = Plasma protein binding in human; format: ADME, cell-free; settings: read-out: PPB (converted)
[14] = Elimination half life in human at 2 mg; format: ADME, organism-based; settings: in vivo, read-out: beta t1/2 (converted)
Summary of the method: (§2)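 Mean elimination half-life determined in human dose groups receiving 2 mg and 5 mg.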

Rattus norvegicus [15] = experiment: Toxicity in rat assessed as decrease in body weight at 250 mg/kg, po administered up to 28 days; format: organism-based; settings: in vivo, 672 h
Summary of the method: (§3)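 Rats dosed orally at up to 250 mg/kg daily for up to 28 days. Monitored for clinical signs (salivation, activity), body weight, food consumption and clinical pathology; NOAEL derived.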

Cytochrome P450 3A4 = Cytochrome P450 3A4 (Homo sapiens, UniProt P08684); experiment: Inhibition of CYP3A4 (unknown origin); format: ADME
Chain of Cytochrome P450 3A4 (P08684 whole entry): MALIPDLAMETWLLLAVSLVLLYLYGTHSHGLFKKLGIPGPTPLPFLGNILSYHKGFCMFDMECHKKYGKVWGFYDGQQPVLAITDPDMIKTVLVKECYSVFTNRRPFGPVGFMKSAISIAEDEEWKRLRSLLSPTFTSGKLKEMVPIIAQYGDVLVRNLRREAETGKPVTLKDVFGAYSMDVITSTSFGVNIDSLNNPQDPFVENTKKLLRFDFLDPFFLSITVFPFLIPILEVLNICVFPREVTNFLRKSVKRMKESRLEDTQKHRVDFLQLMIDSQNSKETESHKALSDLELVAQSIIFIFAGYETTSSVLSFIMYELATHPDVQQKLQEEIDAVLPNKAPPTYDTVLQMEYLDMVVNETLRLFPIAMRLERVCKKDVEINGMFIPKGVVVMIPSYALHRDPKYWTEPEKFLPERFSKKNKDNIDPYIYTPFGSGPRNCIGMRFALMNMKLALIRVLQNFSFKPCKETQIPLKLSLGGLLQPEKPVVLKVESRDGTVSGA
Summary of the method: (§4)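 CYP1A2, 2C9, 2C19, 2D6 and 3A4 inhibition measured and reported as IC₅₀ (μM).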

Rattus norvegicus [16] = experiment: Toxicity in rat assessed as induction of mild and sporadic salivation at 250 mg/kg, po administered up to 28 days; format: organism-based; settings: in vivo, 672 h; summary of the method: as §3
Canis familiaris = experiment: Toxicity in dog at 10 to 75 mg/kg/day administered for 5 days; format: organism-based, Canis lupus familiaris; settings: in vivo, 120 h
Rattus norvegicus [17] = experiment: Toxicity in rat assessed as decrease in locomotor activity at 250 mg/kg, po administered up to 28 days; format: organism-based; settings: in vivo, 672 h; summary of the method: as §3
Rattus norvegicus [18] = experiment: Wake-promoting activity in Sprague-Dawley rat assessed as decrease in non-rapid eye movement sleep duration at 10 mg/kg, sc administered during light sleep phase measured over first 6 hrs post-treatment; format: functional, organism-based
Summary of the method: (§5)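 Rats treated during the light sleep phase. Time awake, NREM and REM sleep duration scored over the first 6 h post-treatment.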

Homo sapiens = species on record: Homo sapiens; experiment: Toxicity in human assessed as insomnia; format: organism-based; settings: in vivo
Rattus norvegicus [19] = experiment: Wake-promoting activity in Sprague-Dawley rat assessed as increase in time spent awake at 10 mg/kg, sc administered during light sleep phase measured over first 6 hrs post-treatment; format: functional; summary of the method: as §5
[20] = Toxicity in po dosed rat administered up to 28 days; format: organism-based; settings: in vivo; summary of the method: as §3
Cytochrome P450 1A2 = biological target: T1, Cytochrome P450 1A2 (Homo sapiens, UniProt P05177); experiment: Inhibition of CYP1A2 (unknown origin); format: ADME; summary of the method: as §4
T1 sequence (P05177 whole entry): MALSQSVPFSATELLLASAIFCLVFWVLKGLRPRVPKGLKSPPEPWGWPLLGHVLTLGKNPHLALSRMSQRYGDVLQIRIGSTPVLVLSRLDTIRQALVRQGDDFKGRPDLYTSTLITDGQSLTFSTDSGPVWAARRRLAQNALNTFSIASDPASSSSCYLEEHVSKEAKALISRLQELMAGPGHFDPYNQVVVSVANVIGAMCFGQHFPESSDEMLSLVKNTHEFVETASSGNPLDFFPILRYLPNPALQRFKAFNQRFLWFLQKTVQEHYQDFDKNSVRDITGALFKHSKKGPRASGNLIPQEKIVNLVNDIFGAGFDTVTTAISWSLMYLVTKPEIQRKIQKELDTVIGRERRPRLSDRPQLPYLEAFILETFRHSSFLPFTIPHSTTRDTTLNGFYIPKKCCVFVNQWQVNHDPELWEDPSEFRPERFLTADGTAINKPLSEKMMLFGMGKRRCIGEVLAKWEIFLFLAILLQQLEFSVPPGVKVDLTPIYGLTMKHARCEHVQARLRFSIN

[21] = Elimination half life in human at 5 mg; format: ADME, organism-based; settings: in vivo, read-out: beta t1/2 (converted); summary of the method: as §2
Cytochrome P450 2C9 = Cytochrome P450 2C9 (Homo sapiens, UniProt P11712); experiment: Inhibition of CYP2C9 (unknown origin); format: ADME; summary of the method: as §4
Chain of Cytochrome P450 2C9 (P11712 whole entry): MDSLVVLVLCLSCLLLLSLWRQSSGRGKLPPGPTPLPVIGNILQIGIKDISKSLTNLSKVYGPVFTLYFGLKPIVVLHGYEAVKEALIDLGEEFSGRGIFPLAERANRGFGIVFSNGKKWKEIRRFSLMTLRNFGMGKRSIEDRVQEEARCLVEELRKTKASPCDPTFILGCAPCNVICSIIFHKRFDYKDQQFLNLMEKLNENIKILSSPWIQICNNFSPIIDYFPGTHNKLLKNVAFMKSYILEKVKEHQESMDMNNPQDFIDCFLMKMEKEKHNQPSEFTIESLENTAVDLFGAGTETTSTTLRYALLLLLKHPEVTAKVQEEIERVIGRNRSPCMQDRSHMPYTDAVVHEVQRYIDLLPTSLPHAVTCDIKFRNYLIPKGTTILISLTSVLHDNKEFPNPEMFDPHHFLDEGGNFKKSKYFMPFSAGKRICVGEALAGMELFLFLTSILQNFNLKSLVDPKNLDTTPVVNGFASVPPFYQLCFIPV

Rattus norvegicus [22] = experiment: Toxicity in Sprague-Dawley rat assessed as increase in locomotor activity at 10 mg/kg, sc; format: organism-based; settings: in vivo
Rattus norvegicus [23] = experiment: Toxicity in rat assessed as decrease in food consumption at 250 mg/kg, po administered up to 28 days; format: organism-based; settings: in vivo, 672 h; summary of the method: as §3
Cytochrome P450 2D6 = Cytochrome P450 2D6 (Homo sapiens, UniProt P10635); experiment: Inhibition of CYP2D6 (unknown origin); format: ADME; summary of the method: as §4
Chain of Cytochrome P450 2D6 (P10635 whole entry): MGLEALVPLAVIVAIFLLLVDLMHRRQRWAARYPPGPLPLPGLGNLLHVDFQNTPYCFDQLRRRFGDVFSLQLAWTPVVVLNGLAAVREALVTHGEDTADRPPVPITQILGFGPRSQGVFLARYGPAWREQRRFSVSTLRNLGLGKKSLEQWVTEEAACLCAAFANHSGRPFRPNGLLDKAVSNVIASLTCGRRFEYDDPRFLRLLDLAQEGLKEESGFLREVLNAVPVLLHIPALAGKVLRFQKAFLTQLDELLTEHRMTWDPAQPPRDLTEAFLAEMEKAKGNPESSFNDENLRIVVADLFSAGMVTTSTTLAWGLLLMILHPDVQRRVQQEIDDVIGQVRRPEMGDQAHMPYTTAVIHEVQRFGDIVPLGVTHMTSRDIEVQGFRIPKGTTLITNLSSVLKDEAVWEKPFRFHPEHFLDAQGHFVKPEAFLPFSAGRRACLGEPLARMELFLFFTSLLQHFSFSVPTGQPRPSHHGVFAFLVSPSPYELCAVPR

Cytochrome P450 2C19 = Cytochrome P450 2C19 (Homo sapiens, UniProt P33261); experiment: Inhibition of CYP2C19 (unknown origin); format: ADME; summary of the method: as §4
Chain of Cytochrome P450 2C19 (P33261 whole entry): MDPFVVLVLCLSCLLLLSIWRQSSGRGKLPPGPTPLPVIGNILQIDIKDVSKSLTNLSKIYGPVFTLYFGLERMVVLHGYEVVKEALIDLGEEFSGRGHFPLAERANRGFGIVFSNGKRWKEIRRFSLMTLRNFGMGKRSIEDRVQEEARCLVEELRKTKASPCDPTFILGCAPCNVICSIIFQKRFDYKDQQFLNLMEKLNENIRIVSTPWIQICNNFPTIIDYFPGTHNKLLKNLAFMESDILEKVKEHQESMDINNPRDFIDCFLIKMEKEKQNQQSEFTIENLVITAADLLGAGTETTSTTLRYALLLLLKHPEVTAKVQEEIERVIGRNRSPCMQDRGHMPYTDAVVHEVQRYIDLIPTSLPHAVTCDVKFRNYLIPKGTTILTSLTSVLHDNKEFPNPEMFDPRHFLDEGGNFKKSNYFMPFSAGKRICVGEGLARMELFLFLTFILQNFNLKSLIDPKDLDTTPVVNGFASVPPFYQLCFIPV

Rattus norvegicus [24] = experiment: Toxicity in rat assessed as clinical pathology alteration at 250 mg/kg, po administered up to 28 days; format: organism-based; settings: in vivo, 672 h; summary of the method: as §3
Rattus norvegicus [25] = experiment: Toxicity in Sprague-Dawley rat assessed as effect on rapid eye movement sleep at 10 mg/kg, sc administered during light sleep phase measured over first 6 hrs post-treatment; format: organism-based; settings: in vivo

O=C(c1ccc(CN2CCOCC2)cc1)N1CCN(C2CCC2)CC1
IC50 [1]: > 10 µM
bioavailability [2]: 85%
Activity [3]: Not Active
Papp B→A at 10 µM [4]: 22.4 ×10⁻⁶ cm/s
concentration at 1 h [5]: 8.1 µM
remaining at 0.25 h, 1 µM [6]: 49.6%
Vd [7]: 6.4 L/kg
half-life [8]: 2.1 h
Ki (Histamine H3 receptor): 0.0013 µM
Occ (Rattus norvegicus [9]): 96%
clearance [10]: 34.9 mL/min/kg
Papp A→B at 1 h, 10 µM [11]: 71.2 ×10⁻⁶ cm/s
remaining at 0.25 h, 1 µM [12]: 85.4%

CC(C)N1CCN(C(=O)c2ccc(CN3CCOCC3)cc2)CC1.O=C(O)/C=C\C(=O)O
IC50 [1]: > 10 µM
Activity (Mus musculus): Non-toxic
fraction unbound [13]: 0.876
bioavailability [2]: 62%
half-life [14]: 49.1 h
Activity (Rattus norvegicus [15]): Toxic
Activity [3]: Not Active
IC50 (Cytochrome P450 3A4): > 40 µM
Activity (Rattus norvegicus [16]): Toxic
Papp B→A at 10 µM [4]: 20.9 ×10⁻⁶ cm/s
Activity (Canis familiaris): Non-toxic
Activity (Rattus norvegicus [17]): Toxic
concentration at 1 h [5]: 5.37 µM
Activity (Rattus norvegicus [18]): Active
Activity (Homo sapiens): Toxic
Time (Rattus norvegicus [19]): 1 h
NOAEL at 672 h [20]: 25 mg/kg/day
IC50 (Cytochrome P450 1A2): > 40 µM
Vd [7]: 3.6 L/kg
half-life [8]: 3.2 h
Ki (Histamine H3 receptor): 0.0025 µM
half-life [21]: 56.1 h
IC50 (Cytochrome P450 2C9): > 40 µM
Activity (Rattus norvegicus [22]): Non-toxic
Activity (Rattus norvegicus [23]): Toxic
Occ (Rattus norvegicus [9]): 86%
clearance [10]: 12.8 mL/min/kg
Papp A→B at 1 h, 10 µM [11]: 22.4 ×10⁻⁶ cm/s
IC50 (Cytochrome P450 2D6): > 40 µM
IC50 (Cytochrome P450 2C19): > 40 µM
Activity (Rattus norvegicus [24]): Toxic
remaining at 0.25 h, 1 µM [12]: 65%
Activity (Rattus norvegicus [25]): Non-toxic

CC(C)N1CCN(C(=O)c2ccc(CN3CCC(F)CC3)cc2)CC1
bioavailability [2]: 17%
concentration at 1 h [5]: 1.82 µM
remaining at 0.25 h, 1 µM [6]: 50%
Vd [7]: 29.2 L/kg
half-life [8]: 7.6 h
Ki (Histamine H3 receptor): 0.0015 µM
Occ (Rattus norvegicus [9]): 92%
clearance [10]: 44.2 mL/min/kg
remaining at 0.25 h, 1 µM [12]: 84.8%

O=C(c1ccc(CN2CCC(F)CC2)cc1)N1CCN(C2CC2)CC1
IC50 [1]: > 10 µM
bioavailability [2]: 14%
concentration at 1 h [5]: 0.54 µM
remaining at 0.25 h, 1 µM [6]: 26.8%
Vd [7]: 3.9 L/kg
half-life [8]: 1.1 h
Occ (Rattus norvegicus [9]): 25%
clearance [10]: 41.4 mL/min/kg
remaining at 0.25 h, 1 µM [12]: 83.6%
